Measured values pooled from the literature.
Protocols differ between the studies behind these lines.
LRRK2 G2019S: Leucine-rich repeat serine/threonine-protein kinase 2 (LRRK2, Homo sapiens, UniProt Q5S007, G2019S)
LRRK2: Leucine-rich repeat serine/threonine-protein kinase 2 (LRRK2, Homo sapiens, UniProt Q5S007)

O=C(O)[C@H]1[C@H](Cn2nnc3ccccc3c2=O)CC[C@@H]1C(=O)c1ccc(OCCC2CCOCC2)cc1
remaining binding (LRRK2 G2019S; cell-free assay; competition with immobilised ligand; 1 µM): 100%

Cc1sc(C(=O)NC2COC2)cc1-n1cc(NC(=O)Nc2c(F)cccc2Cl)cn1
remaining activity (LRRK2; enzyme activity; inhibitor; 10 µM): 101%

CC(C)(O)[C@H]1CC[C@H](Nc2ccc3ncc(-c4cccc(C(F)(F)F)c4)n3n2)CC1
remaining activity (LRRK2; enzyme activity; inhibitor; 1 µM): 66.1%

CC1CCCN1c1nccc(-c2cnn3ncccc23)n1 (centres unmarked)
remaining binding (LRRK2; binding; 1 µM): 100%

Nc1ncnc2occ(-c3ccc(NC(=O)Nc4cc(C(F)(F)F)ccc4F)cc3)c12
remaining signal (LRRK2 G2019S; cell-free assay; inhibitor; 20 µM): 12%

CCN(CC)CCNC(=O)c1c(C)[nH]c(/C=C2\C(=O)Nc3ccc(F)cc32)c1C
remaining signal (LRRK2; cell-free assay; 0.5 µM): 3.34%

COc1cc2nccc(Oc3ccc(NC(=O)c4c5n(n(-c6ccc(F)cc6)c4=O)CCCC5)cc3)c2cc1OC
inhibition (LRRK2; enzyme activity; inhibitor; 0.1 µM): 0%

Cc1ccc(C(=O)Nc2ccc(CN3CCN(C)CC3)c(C(F)(F)F)c2)cc1C#Cc1cnc2cccnn12
remaining activity (LRRK2; enzyme activity; inhibitor; 23.5 nM): 83%

COc1cc(-c2cn(C3CCc4c(F)cccc4N(CC(F)(F)F)C3=O)nn2)ccc1-n1cnc(C)c1 (centres unmarked)
remaining binding (LRRK2 G2019S; cell-free assay; competition with immobilised ligand; 1 µM): 100%

O=C1NC(=O)c2cc(Nc3ccc(F)cc3)c(Nc3ccc(F)cc3)cc21
remaining signal (LRRK2; cell-free assay; 0.5 µM): 99.8%

Cc1cnn2ncc(-c3ccnc(N(C)C)n3)c2c1
remaining binding (LRRK2; binding; 1 µM): 47%

O=C(Nc1cnc(Oc2ccc(F)cc2)nc1)N1CCc2ncccc2[C@@H]1c1ccc(F)cc1
remaining binding (LRRK2; cell-free assay; competition with immobilised ligand; 1 µM): 83%

CN(C)C1CCN(CC#Cc2nn(C3CCCC3)c3nc(NCc4ccccc4)ncc23)C1 (centres unmarked)
inhibition (LRRK2; enzyme activity; inhibitor; FRET; 10 µM): 7%

Nc1c(C(=O)NCc2ccc(C(=O)NCCCC3CCCCC3)cc2)cnn1-c1ccccc1
remaining binding (LRRK2; binding; competition with immobilised ligand; 1 µM): 39%

Cc1cnc(NC2CCOCC2)nc1-n1cnc(C(=O)NC(CN)c2cc(F)cc(Cl)c2)c1 (centres unmarked)
remaining activity (LRRK2; enzyme activity; inhibitor; radiometric; 1 µM): 95%

COc1ccc2c(c1)O[C@@H](c1ccc(OC)c(OC)c1)C[C@H]2NC(=O)C1(c2ccc3c(c2)OC(F)(F)O3)CC1
remaining binding (LRRK2; cell-free assay; competition with immobilised ligand; 1 µM): 87%

Cc1ccc(Nc2nccc(N(C)c3ccc4c(C)n(C)nc4c3)n2)cc1S(N)(=O)=O
remaining activity (LRRK2; enzyme activity; inhibitor; 0.5 µM): 109%

C[C@@H]1CCN(c2nccc(-c3cnn4ncccc34)n2)C1
remaining binding (LRRK2; binding; 1 µM): 59%

CN([C@@H]1CCc2c(CC(=O)O)c3cc(S(C)(=O)=O)ccc3n2C1)S(=O)(=O)c1ccc(F)cc1
remaining binding (LRRK2; cell-free assay; competition with immobilised ligand; 1 µM): 100%

COc1cc(-c2cc(-c3ccc(N4CCNCC4)cc3)cnc2N)cc(OC)c1OC
inhibition (LRRK2; enzyme activity; inhibitor; 1 µM): 33%

COCCOc1nc(-c2ccc(Cl)nc2)nc2c1CN(C(=O)c1ncn3ccccc13)CC2
remaining binding (LRRK2; cell-free assay; competition with immobilised ligand; 0.1 µM): 100%

O=C(Nc1cnn(-c2csc(C(=O)NC3COC3)c2)c1)Nc1c(F)cccc1Cl
remaining activity (LRRK2; enzyme activity; inhibitor; 5 µM): 91.3%

N[C@@H]1CCN(c2nccc(-c3cnn4ncccc34)n2)C1
remaining binding (LRRK2 G2019S; binding; 1 µM): 100%

CN(C)CC#Cc1ccc(OCCCc2sc(N3CCc4cccc(C(=O)Nc5nc6ccccc6s5)c4C3)nc2C(=O)O)c(F)c1
remaining binding (LRRK2 G2019S; cell-free assay; competition with immobilised ligand; 1 µM): 100%

COc1ccnn2ncc(-c3ccnc(N(C)C)n3)c12
remaining binding (LRRK2; binding; 1 µM): 56%

CC(C)(C)c1nc(-c2cccc(NS(=O)(=O)c3c(F)cccc3F)c2F)c(-c2ccnc(N)n2)s1
remaining activity (LRRK2; enzyme activity; inhibitor; radiometric; 1 µM): 102%
